The target in assay [1] is T1, NAD-dependent protein deacetylase sirtuin-7 (Homo sapiens) (UniProt Q9NRC8).
T1 sequence (whole entry): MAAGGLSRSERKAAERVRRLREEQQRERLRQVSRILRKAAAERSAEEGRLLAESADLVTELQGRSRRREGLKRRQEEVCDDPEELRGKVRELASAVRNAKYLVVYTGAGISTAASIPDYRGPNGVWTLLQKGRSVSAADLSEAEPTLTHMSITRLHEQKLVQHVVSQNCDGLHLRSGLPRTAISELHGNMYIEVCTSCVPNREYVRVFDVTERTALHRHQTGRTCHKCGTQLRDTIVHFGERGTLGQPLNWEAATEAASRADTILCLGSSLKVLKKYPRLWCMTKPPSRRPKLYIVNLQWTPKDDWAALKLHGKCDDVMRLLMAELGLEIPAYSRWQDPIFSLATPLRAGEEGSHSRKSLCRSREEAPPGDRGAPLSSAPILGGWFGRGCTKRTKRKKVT
The assay is described as follows: Binding affinity to SIRT7 (unknown origin) assessed as increase in fluorescence intensity at 2.5 uM measured at 5 mins interval for 1 hr in presence of NAD+ by fluorometric method relative to control. Put shortly: (§1)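 Each FITC/quencher FRET peptide probe was incubated with recombinant SIRT1–7 in 96-well half-area plates at 37 °C for 1 h. The fluorescence increase is reported as a fold change, SIRT(+) signal over SIRT(−) signal, after 1 h.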

In assay [2] the target is T2, NAD-dependent protein deacetylase sirtuin-1 (Homo sapiens) (UniProt Q96EB6).
T2 sequence (whole entry): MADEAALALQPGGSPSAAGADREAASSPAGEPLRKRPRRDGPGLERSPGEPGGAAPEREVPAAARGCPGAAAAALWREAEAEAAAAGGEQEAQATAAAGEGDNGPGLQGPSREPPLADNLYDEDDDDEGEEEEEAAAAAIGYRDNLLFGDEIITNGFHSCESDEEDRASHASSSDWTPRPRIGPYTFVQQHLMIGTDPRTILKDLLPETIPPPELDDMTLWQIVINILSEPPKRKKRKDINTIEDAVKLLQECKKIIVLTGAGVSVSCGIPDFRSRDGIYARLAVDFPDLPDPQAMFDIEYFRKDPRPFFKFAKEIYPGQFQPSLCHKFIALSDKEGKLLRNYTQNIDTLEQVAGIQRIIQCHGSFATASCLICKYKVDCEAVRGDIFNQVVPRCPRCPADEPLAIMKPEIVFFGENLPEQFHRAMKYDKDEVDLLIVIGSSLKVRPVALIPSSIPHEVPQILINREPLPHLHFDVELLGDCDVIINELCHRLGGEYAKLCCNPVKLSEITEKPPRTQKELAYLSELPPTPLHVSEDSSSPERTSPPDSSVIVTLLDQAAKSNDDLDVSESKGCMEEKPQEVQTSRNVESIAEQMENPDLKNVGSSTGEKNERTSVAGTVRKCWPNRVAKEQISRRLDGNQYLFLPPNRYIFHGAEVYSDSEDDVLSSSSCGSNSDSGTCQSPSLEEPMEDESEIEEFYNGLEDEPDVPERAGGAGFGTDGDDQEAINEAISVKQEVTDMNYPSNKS
The assay is described as follows: Binding affinity to SIRT1 (unknown origin) assessed as increase in fluorescence intensity at 2.5 uM measured at 5 mins interval for 1 hr in presence of NAD+ by fluorometric method relative to control. The gist of the method:
as §1

For assay [3], the target named is T3, NAD-dependent protein deacetylase sirtuin-2 (Homo sapiens) (UniProt Q8IXJ6).
T3 sequence (whole entry): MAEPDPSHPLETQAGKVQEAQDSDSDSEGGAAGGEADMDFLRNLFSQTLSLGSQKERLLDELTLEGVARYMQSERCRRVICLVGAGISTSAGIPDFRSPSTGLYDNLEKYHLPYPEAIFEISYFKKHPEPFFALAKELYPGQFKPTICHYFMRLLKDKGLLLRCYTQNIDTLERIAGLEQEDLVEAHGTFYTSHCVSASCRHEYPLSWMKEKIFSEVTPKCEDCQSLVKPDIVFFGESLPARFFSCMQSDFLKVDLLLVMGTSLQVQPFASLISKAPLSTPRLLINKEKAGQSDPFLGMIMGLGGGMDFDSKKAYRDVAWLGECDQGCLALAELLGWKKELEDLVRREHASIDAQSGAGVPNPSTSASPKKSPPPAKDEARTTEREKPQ
The assay is described as follows: Binding affinity to SIRT2 (unknown origin) assessed as increase in fluorescence intensity measured at 5 mins interval for 1 hr in presence of NAD+ by fluorometric method.

Assay [4] has as its target T4, NAD-dependent protein lipoamidase sirtuin-4, mitochondrial (Homo sapiens) (UniProt Q9Y6E7).
T4 sequence (whole entry): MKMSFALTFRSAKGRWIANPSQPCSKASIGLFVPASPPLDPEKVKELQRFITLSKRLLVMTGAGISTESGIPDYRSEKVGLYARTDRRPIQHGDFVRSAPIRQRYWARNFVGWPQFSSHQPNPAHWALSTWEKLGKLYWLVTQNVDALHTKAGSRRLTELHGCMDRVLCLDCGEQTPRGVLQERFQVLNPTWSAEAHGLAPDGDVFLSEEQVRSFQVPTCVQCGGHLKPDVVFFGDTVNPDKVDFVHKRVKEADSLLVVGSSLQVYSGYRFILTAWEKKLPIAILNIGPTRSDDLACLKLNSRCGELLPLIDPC
Briefly: Binding affinity to SIRT4 (unknown origin) assessed as increase in fluorescence intensity at 2.5 uM measured at 5 mins interval for 1 hr in presence of NAD+ by fluorometric method relative to control. Put shortly: as §1

Assay [5] concerns the target NAD-dependent protein deacylase sirtuin-5, mitochondrial (Homo sapiens) (UniProt Q9NXA8). The assay is described as follows: Binding affinity to SIRT5 (unknown origin) assessed as increase in fluorescence intensity at 2.5 uM measured at 5 mins interval for 1 hr in presence of NAD+ by fluorometric method relative to control. Put shortly:
as §1

In assay [6] the target is T3, NAD-dependent protein deacetylase sirtuin-2 (Homo sapiens). Briefly: Binding affinity to SIRT2 (unknown origin) assessed as increase in fluorescence intensity at 2.5 uM measured at 5 mins interval for 1 hr in presence of NAD+ by fluorometric method relative to control. Put shortly: as §1
For assay [7] the target is unchanged. Briefly: Binding affinity to SIRT2 (unknown origin) assessed as increase in fluorescence intensity at 2.92 to 8.75 nM measured at 5 mins interval for 4 hrs in presence of NAD+ by fluorometric method. To be noted: dose 2.92-8.75 nM.
Assay [8] concerns the target NAD-dependent protein deacylase sirtuin-6 (Homo sapiens) (UniProt Q8N6T7). The assay is described as follows: Binding affinity to SIRT6 (unknown origin) assessed as increase in fluorescence intensity at 2.5 uM measured at 5 mins interval for 1 hr in presence of NAD+ by fluorometric method relative to control. The gist of the method:
as §1

The target of assay [9] is T5, NAD-dependent protein deacetylase sirtuin-3, mitochondrial (Homo sapiens) (UniProt Q9NTG7).
T5 sequence (whole entry): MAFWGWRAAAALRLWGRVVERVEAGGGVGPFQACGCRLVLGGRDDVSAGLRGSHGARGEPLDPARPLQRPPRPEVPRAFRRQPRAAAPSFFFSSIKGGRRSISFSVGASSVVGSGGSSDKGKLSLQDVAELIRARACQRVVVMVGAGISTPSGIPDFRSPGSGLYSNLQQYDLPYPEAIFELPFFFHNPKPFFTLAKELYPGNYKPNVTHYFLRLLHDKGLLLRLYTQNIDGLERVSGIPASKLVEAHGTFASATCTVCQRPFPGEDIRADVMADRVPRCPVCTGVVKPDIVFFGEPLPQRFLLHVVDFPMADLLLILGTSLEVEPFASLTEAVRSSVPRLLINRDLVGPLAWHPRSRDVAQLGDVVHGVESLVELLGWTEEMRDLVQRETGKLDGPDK
The assay is described as follows: Binding affinity to SIRT3 (unknown origin) assessed as increase in fluorescence intensity at 2.5 uM measured at 5 mins interval for 1 hr in presence of NAD+ by fluorometric method relative to control. Put shortly:
as §1

In assay [10] the target is T6, NAD-dependent protein deacetylase sirtuin-2 (Homo sapiens, UniProt Q8IXJ6).
T6 sequence (Q8IXJ6 whole entry): T3 sequence (whole entry)
Briefly: Inhibition of 5-(3-((1r,4r)-4-((5S,8S,11S,14S,17S,20S,29S)-11-((1H-imidazol-4-yl)methyl)-1,33-diamino-5-carbamoyl-17-(4-(4-(4-((4-(dimethylamino)phenyl)diazenyl)phenyl)butanamido)butyl)-8,14-bis(3-guanidinopropyl)-20-methyl-7,10,13,16,19,22,25,28-octaoxo-6,9,12,15,18,21,24,27-octaazatritriacontan-29-ylcarbamoyl)cyclohexyl)thioureido)-2-(6-hydroxy-3-oxo-3H-xanthen-9-yl)benzoic acid binding to SIRT2 (unknown origin) measured after 2 hrs in presence of NAD+ by fluorometric method. The gist of the method:
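The second screen used the same SIRT2 one-step FRET probe conditions, validated at 2.92 nM SIRT2. Compounds were tested over a range of concentrations to check dose-dependency, and the IC50 was derived from the dose–response curve.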

Assay [11] has as its target T3, NAD-dependent protein deacetylase sirtuin-2 (Homo sapiens). The assay is described as follows: Inhibition of 5-(3-((1r,4r)-4-((5S,8S,11S,14S,17S,20S,29S)-11-((1H-imidazol-4-yl)methyl)-1,33-diamino-5-carbamoyl-17-(4-(4-(4-((4-(dimethylamino)phenyl)diazenyl)phenyl)butanamido)butyl)-8,14-bis(3-guanidinopropyl)-20-methyl-7,10,13,16,19,22,25,28-octaoxo-6,9,12,15,18,21,24,27-octaazatritriacontan-29-ylcarbamoyl)cyclohexyl)thioureido)-2-(6-hydroxy-3-oxo-3H-xanthen-9-yl)benzoic acid binding to SIRT2 (unknown origin) at 10 uM measured after 2 hrs in presence of NAD+ by fluorometric method relative to control. The gist of the method: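 In the primary library screen, 384-well plates held SIRT2 with the Dabcyl-BH/H4K16 one-step FRET probe. Each compound was tested at 10 μM with 0.5% DMSO, and inhibition was taken from the fluorescence signal.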

Activity calls are given as the source filed them. The calls are words filed in the database; no cut-off is given here. Numbered stars: 1 amine (or outer) side, 2 acyl side, 3 side chain; on linkers, the order of the positions; unused ones are H or OH. Square brackets hold non-standard residues; d marks the D form. Peptide text beside a SMILES is read from it. * marks the point of attachment. X1 = O=C(O)c1cc(NC(=S)*)ccc1-c1c2ccc(=O)cc-2oc2cc(O)ccc12; X2 = CN(CCC(=O)*)c1ccc(/N=N/c2ccc([N+](=O)[O-])cc2)cc1; Achc(trans-4) = O=C([C@H]1CC[C@H](N[*:1])CC1)[*:2]; X3 = CN(C)c1ccc(/N=N/c2ccc(CCC(=O)*)cc2)cc1; X5 = O=C(Cc1ccc(/N=N/c2ccc(O)cc2)cc1)*

NAD-dependent protein deacylase sirtuin-6 (Homo sapiens), sequence (Q8N6T7 whole entry): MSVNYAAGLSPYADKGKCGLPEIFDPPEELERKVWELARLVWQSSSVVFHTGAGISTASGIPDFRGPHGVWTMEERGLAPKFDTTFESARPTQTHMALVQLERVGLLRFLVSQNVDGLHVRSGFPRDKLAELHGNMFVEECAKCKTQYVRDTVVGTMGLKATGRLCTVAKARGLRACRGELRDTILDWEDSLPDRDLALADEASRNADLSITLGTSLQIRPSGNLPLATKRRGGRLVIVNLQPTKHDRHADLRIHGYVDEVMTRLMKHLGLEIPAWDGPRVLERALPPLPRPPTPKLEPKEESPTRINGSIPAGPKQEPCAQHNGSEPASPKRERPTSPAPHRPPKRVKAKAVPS
NAD-dependent protein deacylase sirtuin-5, mitochondrial (Homo sapiens), sequence (Q9NXA8 37-310 limits assumed): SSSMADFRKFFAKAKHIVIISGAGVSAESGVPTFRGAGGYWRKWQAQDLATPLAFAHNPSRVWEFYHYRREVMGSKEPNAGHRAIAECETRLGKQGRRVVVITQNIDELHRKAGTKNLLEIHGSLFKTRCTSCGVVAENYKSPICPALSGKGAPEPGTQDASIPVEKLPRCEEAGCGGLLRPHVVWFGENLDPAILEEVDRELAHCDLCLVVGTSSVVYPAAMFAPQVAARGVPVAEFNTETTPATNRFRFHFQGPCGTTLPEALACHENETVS

Regarding `C[C@H](NC(=O)CNC(=O)CNC(=O)[C@H](CCCCN)NC(=O)[C@H]1CC[C@H](NC(=S)Nc2ccc(-c3c4ccc(=O)cc-4oc4cc(O)ccc34)c(C(=O)O)c2)CC1)C(=O)N[C@@H](CCCCNC(=O)CCCc1ccc(/N=N/c2ccc(N(C)C)cc2)cc1)C(=O)N[C@@H](CCCNC(=N)N)C(=O)N[C@@H](Cc1c[nH]cn1)C(=O)N[C@@H](CCCNC(=N)N)C(=O)N[C@@H](CCCCN)C(N)=O`, the fold change (FC) in [1] is 1; in assay [2] it was 14.2; in [4], 1.11; in assay [5], 1.06; in [6], 12; in assay [8] it was 2.21. For the same molecule, the Activity entry in [3] is “Dose-dependent effect”. Besides, the outcome in assay [7] was Active.

In the case of `CC[C@H](C)[C@H](NC(=O)[C@H](CCCNC(=N)N)NC(=O)[C@H](Cc1ccc(O)cc1)NC(=O)[C@H](CC(=O)O)NC(=O)[C@H]1CC[C@H](NC(=S)Nc2ccc(-c3c4ccc(=O)cc-4oc4cc(O)ccc34)c(C(=O)O)c2)CC1)C(=O)N[C@@H](CCCCNC(=O)CCc1ccc(/N=N/c2ccc(N(C)C)cc2)cc1)C(=O)N[C@@H](CCCNC(=N)N)C(=O)N[C@@H](Cc1ccc(O)cc1)C(=O)N[C@@H](Cc1c[nH]cn1)C(=O)N[C@H](C(N)=O)[C@@H](C)O` (X1-[Achc(trans-4)]DYRIK(X3)RYHT-NH2), the fold change (FC) in assay [1] was found to be 1.01; in assay [2] it was 4.76; in [9], 1.96; in assay [4], 1.11; in assay [5], 1.09; in assay [6], 1.92. The fold change (FC) in assay [8] is 1.05.

Turning to `CC[C@H](C)[C@H](NC(=O)[C@H](CCCNC(=N)N)NC(=O)[C@H](Cc1ccccc1)NC(=O)[C@H](CC(N)=O)NC(=O)[C@H]1CC[C@H](NC(=S)Nc2ccc(-c3c4ccc(=O)cc-4oc4cc(O)ccc34)c(C(=O)O)c2)CC1)C(=O)N[C@@H](CCCCNC(=O)CCc1ccc(/N=N/c2ccc(N(C)C)cc2)cc1)C(=O)N[C@@H](CCCNC(=N)N)C(=O)N[C@@H](Cc1ccc(O)cc1)C(=O)N[C@@H](CO)C(=O)N[C@@H](CC(N)=O)C(N)=O` (X1-[Achc(trans-4)]NFRIK(X3)RYSN-NH2), the fold change (FC) in assay [1] amounted to 1.04; in [2], 4.79; in assay [9], 1.92; in assay [4], 1.14; in assay [5], 1.11; in [6], 1.85. Also, in assay [8], the fold change (FC) amounted to 1.07.

`C[C@H](NC(=O)[C@@H]1CCCN1C(=O)[C@H](C)NC(=O)[C@H]1CC[C@H](NC(=S)Nc2ccc(-c3c4ccc(=O)cc-4oc4cc(O)ccc34)c(C(=O)O)c2)CC1)C(=O)N1CCC[C@H]1C(=O)N[C@@H](CCCCNC(=O)CCN(C)c1ccc(/N=N/c2ccc([N+](=O)[O-])cc2)cc1)C(=O)N[C@@H](CCCCN)C(=O)NCC(=O)N[C@@H](CO)C(=O)N[C@@H](CCCCN)C(N)=O` (X1-[Achc(trans-4)]APAPK(X2)KGSK-NH2): the fold change (FC) in [1] is 1.01; in assay [2], 5; in assay [9], 12.3; in assay [4], 1.18; in assay [5], 0.99; in assay [6], 3.83. In assay [8], the fold change (FC) amounted to 3.51.

Consider `CC[C@H](C)[C@H](NC(=O)[C@H](CCCNC(=N)N)NC(C)=O)C(=O)N[C@@H](CCCCNC(=O)Cc1ccc(/N=N/c2ccc(O)cc2)cc1)C(=O)N[C@@H](CCCNC(=N)N)C(=O)N[C@@H](Cc1ccc(O)cc1)C(N)=O` (Ac-RIK(X5)RY-NH2), for which, in assay [10], the IC50 amounted to 7 nM.

`O=C1CCCCC1C1(O)C(=O)Nc2ccccc21` (configuration not stated): the inhibition in assay [11] was over 35%.

For the molecule `C=C(C)Cn1c(NCCO)nc2c1c(=O)[nH]c(=O)n2C`, in assay [11], the inhibition is over 35%.

(Values after ChEMBL document CHEMBL4706730, “A Set of Highly Sensitive Sirtuin Fluorescence Probes for Screening Small-Molecular Sirtuin Defatty-Acylase Inhibitors” (ACS Med Chem Lett, 2021).)
